Key:
Substance-P receptor = Substance-P receptor (Homo sapiens, UniProt P25103); assay: Displacement of [125I]-labeled SP from the human Tachykinin receptor 1 expressed in CHO cells; format: cell-based
Gerbillinae [1] = assay: Inhibition of GR 73632-induced foot tapping in gerbils upon intravenous administration of compound; format: functional; settings: read-out: ID50 (the source's name)
Procedure, shortened: (§1)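 Male or female Mongolian gerbils (35–70 g) under isoflurane/oxygen anaesthesia. Test compound or vehicle is given iv into the jugular vein at 5 mL/kg. At 0, 4 or 24 h, GR 73,632 (3 pmol) is infused icv via a needle 4.5 mm below bregma. Hind foot tapping is timed for 5 min after recovery. 3–9 animals per dose. ID50 by nonlinear least-squares regression of mean data.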

Cavia porcellus [2] = assay: Inhibition of resiniferatoxin-induced systemic vascular leakage in guinea pig (SYVAL) upon oral administration at 24 hr r; format: functional
Procedure, shortened: (§2)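 Guinea pigs dosed orally 1 or 24 h before iv resiniferatoxin challenge (400 µL/kg over 30 s, penile vein), given 10 min after Evans Blue. Killed 10 min post-challenge. Bladder, trachea and esophagus dried (24 h, 65 °C) and extracted with plasma in formamide (65 °C, 24 h). Extravasation read at OD620-650 against plasma, as mg plasma/g dry tissue. n = 4-12 per point; ID50 by nonlinear least-squares regression of mean data.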

Gerbillinae [3] = assay: Inhibition of GR 73632-induced foot tapping in gerbils upon intravenous administration of compound after 4 hr; format: functional; settings: read-out: ID50 (the source's name); procedure, shortened: as §1
Gerbillinae [4] = assay: Inhibition of GR 73632-induced foot tapping in gerbils upon intravenous administration of compound after 24 hr; format: functional; settings: read-out: ID50 (the source's name); procedure, shortened: as §1
Cavia porcellus [5] = assay: Inhibition of resiniferatoxin-induced systemic vascular leakage in guinea pig (SYVAL) upon oral administration at 1 hr; format: functional; settings: read-out: ID50 (the source's name); procedure, shortened: as §2
Mustela putorius furo [6] = assay: compound was tested for antiemetic action in ferret at 3 mg/kg after peroral administration followed by emetogen (cisplatin) challenge at 10 mg/kg, iv after 60 min
Mustela putorius furo [7] = assay: compound was tested for antiemetic action in ferret at 0.3 mg/kg after intravenous administration followed by emetogen (cisplatin) challenge at 10 mg/kg, iv after 3 min; format: functional
Procedure, shortened: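 Male ferrets (1.0–2.0 kg) under halothane receive 0.3 mg/kg iv in PEG 300 vehicle, then cisplatin 10 mg/kg iv 3 min later. Retches and vomits are counted over 240 min and compared with vehicle controls. 4–7 animals per group.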

Mustela putorius furo [8] = assay: compound was tested for antiemetic action in ferret at 3 mg/kg after peroral administration followed by emetogen (cisplatin) challenge at 10 mg/kg, iv after 60 min; remark: listed apart in the source
Mustela putorius furo [9] = assay: as above; remark: listed apart in the source
Mustela putorius furo [10] = assay: compound was tested for antiemetic action in ferret at 3 mg/kg after peroral administration followed by emetogen (apomorphine) challenge at 0.25 mg/kg, sc; format: functional
Mustela putorius furo [11] = assay: compound was tested for antiemetic action in ferret at 3 mg/kg after peroral administration followed by emetogen (cisplatin) challenge at 10 mg/kg, iv after 60 min; remark: listed apart in the source
Mustela putorius furo [12] = assay: compound was tested for antiemetic action in ferret at 3 mg/kg after peroral administration followed by emetogen (morphine) challenge at 0.5 mg/kg, sc; format: functional
Procedure, shortened: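 Male ferrets (1.0–2.0 kg) receive 3.0 mg/kg po in 0.5% Methocel or vehicle. 60 min later they get a sc emetogen: apomorphine or morphine 0.5 mg/kg. Retches and vomits are counted for 30 min versus vehicle controls. 4–7 animals per group.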

Substance-P receptor, sequence (P25103 whole entry): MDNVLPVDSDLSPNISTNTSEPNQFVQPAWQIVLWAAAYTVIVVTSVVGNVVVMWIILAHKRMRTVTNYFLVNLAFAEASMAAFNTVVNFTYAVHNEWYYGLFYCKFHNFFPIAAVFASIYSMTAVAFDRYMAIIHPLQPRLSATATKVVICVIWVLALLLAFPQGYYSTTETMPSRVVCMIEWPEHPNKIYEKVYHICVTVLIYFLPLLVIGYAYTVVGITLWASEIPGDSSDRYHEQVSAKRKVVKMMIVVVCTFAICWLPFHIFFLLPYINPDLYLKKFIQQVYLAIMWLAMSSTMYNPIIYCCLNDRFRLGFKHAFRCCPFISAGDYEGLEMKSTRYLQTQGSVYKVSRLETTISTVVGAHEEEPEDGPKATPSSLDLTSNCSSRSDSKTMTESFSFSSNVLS

How did the IC50 (Substance-P receptor) turn out when `C[C@@H](O[C@H]1OCCN(Cc2n[nH]c(O)n2)[C@H]1c1ccccc1)c1cc(F)cc(C(F)(F)F)c1` was run?
The IC50 was 0.1 nM.

Which results are given for `O=c1[nH]nc(CN2CCO[C@H](OCc3cc(C(F)(F)F)cc(C(F)(F)F)c3)[C@@H]2c2ccc(F)cc2)[nH]1`?
ED50 (Gerbillinae [1]): 0.3 mg/kg; ID90 (Cavia porcellus [2]): 2.3 mg/kg; ED50 (Gerbillinae [3]): 0.07 mg/kg; ED50 (Gerbillinae [4]): 1.24 mg/kg; ED50 (Cavia porcellus [5]): 0.008 mg/kg; IC50 (Substance-P receptor): 0.07 nM

`C[C@@H](O[C@H]1OCCN(Cc2n[nH]c(=O)[nH]2)[C@H]1c1ccccc1)c1cc(C(F)(F)F)cc(C(F)(F)F)c1` was tested. Which IC50 (Substance-P receptor) did it give?
The IC50 was 0.88 nM.

`C[C@H](O[C@H]1OCCN(Cc2n[nH]c(O)n2)[C@H]1c1ccccc1)c1cc(C(F)(F)F)cc(C(F)(F)F)c1` was tested. Which ED50 (Gerbillinae [1]) did it give?
Its ED50 is 0.16 mg/kg.

What about the ID90 (Cavia porcellus [2]) of the same compound?
The ID90 was 2.3 mg/kg.

What about the ED50 (Gerbillinae [3]) of the same compound?
Its ED50 is 0.04 mg/kg.

And the ED50 (Gerbillinae [4])?
The ED50 was 1.11 mg/kg.

And the ED50 (Cavia porcellus [5])?
The ED50 was 0.01 mg/kg.

And the IC50 (Substance-P receptor)?
Its IC50 is 0.09 nM.

With `C[C@@H](O[C@H]1OCCN(Cc2n[nH]c(O)n2)[C@H]1c1ccccc1)c1cccc(C(F)(F)F)c1` as the compound, how does the IC50 (Substance-P receptor) read?
The IC50 was 0.27 nM.

With `O=c1[nH]nc(CN2CCO[C@H](OCc3cc(C(F)(F)F)cc(C(F)(F)F)c3)[C@@H]2c2ccccc2)[nH]1` as the compound, how does the ED50 (Gerbillinae [1]) read?
Its ED50 is 0.85 mg/kg.

And the ID90 (Cavia porcellus [2])?
Its ID90 is 5.4 mg/kg.

And the ED50 (Gerbillinae [4])?
Its ED50 is 2.88 mg/kg.

And the ED50 (Cavia porcellus [5])?
Its ED50 is 0.006 mg/kg.

`COc1ccc(-n2nnnc2C(F)(F)F)cc1CNC1CCCNC1c1ccccc1` (racemic) was tested. Which ED50 (Gerbillinae [1]) did it give?
The ED50 was 0.04 mg/kg.

And the ED50 (Gerbillinae [3])?
Its ED50 is 0.02 mg/kg.

What about the ED50 (Gerbillinae [4]) of the same compound?
Its ED50 is greater than 10 mg/kg.

With `COc1ccc(OC(F)(F)F)cc1CN[C@H]1CCCN[C@H]1c1ccccc1` (racemic) as the compound, how does the ED50 (Gerbillinae [1]) read?
The ED50 was 0.03 mg/kg.

And the ID90 (Cavia porcellus [2])?
Its ID90 is greater than 10 mg/kg.

And the ED50 (Gerbillinae [3])?
The ED50 was 0.24 mg/kg.

What about the ED50 (Gerbillinae [4]) of the same compound?
The ED50 was 5.37 mg/kg.

And the ED50 (Cavia porcellus [5])?
Its ED50 is 0.01 mg/kg.

With `C[C@@H](O[C@H]1OCCN(Cc2n[nH]c(=O)[nH]2)[C@H]1c1ccc(F)cc1)c1cc(C(F)(F)F)cc(C(F)(F)F)c1` [APREPITANT] as the compound, how does the Retches (Mustela putorius furo [6]) read?
The Retches was 2.8.

What about the Control retches (Mustela putorius furo [7]) of the same compound?
Its Control retches is 100.

What about the Control vomits (Mustela putorius furo [7]) of the same compound?
Its Control vomits is 12.7.

And the Retches (Mustela putorius furo [7])?
Its Retches is 5.3.

What about the Vomits (Mustela putorius furo [7]) of the same compound?
The Vomits was 1.

What about the Control vomits (Mustela putorius furo [8]) of the same compound?
The Control vomits was 22.3.

What about the ED50 (Gerbillinae [1]) of the same compound?
Its ED50 is 0.36 mg/kg.

And the ID90 (Cavia porcellus [2])?
The ID90 was 1.8 mg/kg.

And the ED50 (Gerbillinae [3])?
The ED50 was 0.04 mg/kg.

And the ED50 (Gerbillinae [4])?
The ED50 was 0.33 mg/kg.

And the Vomits (Mustela putorius furo [9])?
Its Vomits is 0.5.

And the Control retches (Mustela putorius furo [10])?
The Control retches was 28.3.

And the Control vomits (Mustela putorius furo [10])?
Its Control vomits is 3.3.

What about the Retches (Mustela putorius furo [10]) of the same compound?
Its Retches is 4.1.

What about the Vomits (Mustela putorius furo [10]) of the same compound?
Its Vomits is 0.7.

What about the ED50 (Cavia porcellus [5]) of the same compound?
Its ED50 is 0.008 mg/kg.

What about the Control retches (Mustela putorius furo [11]) of the same compound?
Its Control retches is 154.8.

And the Control retches (Mustela putorius furo [12])?
Its Control retches is 44.7.

And the Control vomits (Mustela putorius furo [12])?
The Control vomits was 5.5.

What about the Retches (Mustela putorius furo [12]) of the same compound?
Its Retches is 6.

What about the Vomits (Mustela putorius furo [12]) of the same compound?
Its Vomits is 0.5.

Which results are given for `COc1ccc(-n2nnnc2C(F)(F)F)cc1CN[C@H]1CCCN[C@H]1c1ccccc1` [VOFOPITANT]?
ID90 (Cavia porcellus [2]): >10 mg/kg; ED50 (Cavia porcellus [5]): 0.007 mg/kg; IC50 (Substance-P receptor): 0.08 nM
